In ChEMBL document CHEMBL3232766, “Discovery of lead compounds targeting the bacterial sliding clamp using a fragment-based approach” (J Med Chem, 2014):
≈ marks a conversion by molar mass, not a printed value. Calls of active or inactive are those of the source. The calls are words filed in the database; no cut-off is given here.

Key:
Escherichia coli [1] = assay: Inhibition of Escherichia coli DNA polymerase 3 beta assessed as inhibition of 5-carboxyfluorescein-QLDLF binding at <1 mM by fluorescence polarization-based competition assay
Summary of the method: (§1)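 Competition fluorescence polarization with E. coli sliding clamp and tracer 5-carboxyfluorescein-QLDLF (Kd 70 nM). Inhibition of tracer binding plotted against inhibitor concentration. IC50 converted to Ki using the Kenakin correction for ligand depletion.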

[2] = Inhibition of Escherichia coli DNA polymerase 3 beta assessed as inhibition of 5-carboxyfluorescein-QLDLF binding by fluorescence polarization-based competition assay; summary of the method: as §1
[3] = Distribution coefficient, log D of the compound at pH 7.2; assay type: physicochemical; settings: octanol/water
Escherichia coli [4] = assay: Inhibition of Escherichia coli DNA polymerase 3 beta assessed as inhibition of M13 ssDNA replication at 500 to 1000 uM after 60 mins by agarose gel electrophoresis-UV transilluminator analysis in presence of polymerase 3 alpha and reconstituted clamp loader complex gamm3-delta-delta'
Summary of the method: (§2)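 Reconstituted replication of 3 nM RNA-primed M13 ssDNA in 20 mM Tris-HCl pH 7.6, 10 mM MgCl2, 0.8 mM ATP, 8.4 mM DTT, 0.6 mM each dNTP, 120 mM NaCl, with 211 nM Pol III α, 700 nM SSB tetramer, 210 nM β dimer, 42 nM γ3δδ′. Compounds added at 0 °C, final 3.4% DMSO. Run 60 min at 30 °C, quenched with EDTA/SDS, products resolved on 0.7% agarose, SYBR Gold stained, viewed by UV.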

Escherichia coli [5] = assay: Antibacterial activity against Escherichia coli DH5[alpha] after 24 hrs by broth microdilution method; assay type: functional
Summary of the method: (§3)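 CLSI broth microdilution in cation-adjusted Mueller Hinton II broth. Overnight cultures diluted to 5 × 10⁴ CFU/mL. Compounds from 100 mM DMSO stocks, serially 2-fold diluted. OD read at 595 nm before and after 24 h at 37 °C. MIC taken as lowest concentration with background-subtracted OD <0.1. Controls: medium blank, DMSO vehicle, antibiotic.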

Acinetobacter baylyi = assay: Antibacterial activity against Acinetobacter baylyi ADP1 after 24 hrs by broth microdilution method; assay type: functional; settings: ADP1, 24 h; summary of the method: as §3
Staphylococcus aureus = assay: Antibacterial activity against Staphylococcus aureus NCTC 8325 after 24 hrs by broth microdilution method; assay type: functional; settings: NCTC 8325, 24 h; summary of the method: as §3
Bacillus subtilis = assay: Antibacterial activity against Bacillus subtilis SU5 after 24 hrs by broth microdilution method; assay type: functional; settings: SU5, 24 h; summary of the method: as §3
Escherichia coli [6] = assay: Inhibition of Escherichia coli DNA polymerase 3 beta assessed as inhibition of M13 ssDNA replication at 250 uM after 60 mins by agarose gel electrophoresis-UV transilluminator analysis in presence of polymerase 3 alpha and reconstituted clamp loader complex gamm3-delta-delta'; summary of the method: as §2

Row | SMILES | inhibition (Escherichia coli [1]) | IC50 [2] [µM] | Ki [2] [µM] | logD [3] | inhibition (Escherichia coli [4]) | MIC (Escherichia coli [5]) [µM] | logD ([3]; read-out: logD) | MIC (Acinetobacter baylyi) [µM] | MIC (Staphylococcus aureus) [µM] | MIC (Bacillus subtilis) [µM] | inhibition (Escherichia coli [6])
1 | O=[N+]([O-])c1ccc2[nH]ccc2c1 | inactive | – | – | – | – | – | – | – | – | – | –
2 | O=[N+]([O-])c1ccc2cn[nH]c2c1 | inactive | – | – | – | – | – | – | – | – | – | –
3 | Clc1ccc2c(c1)c1ccccc1n2CC1CO1 (centres undefined) | – | 358 | 199 | 4.93 | Active | – | – | – | – | – | –
4 | CCOC(=O)[C@@H]1CCCc2c1[nH]c1ccc(Cl)cc21 | – | 899 | 499 | – | – | 78 (≈ 21.7 µg/mL) | 4.44 | 156 (≈ 43.3 µg/mL) | 78 (≈ 21.7 µg/mL) | 78 (≈ 21.7 µg/mL) | –
5 | O=C(O)[C@@H]1CCCc2c1[nH]c1ccc(Cl)cc21 | – | 115 | 64 | – | – | 313 (≈ 78.2 µg/mL) | 0.36 | 313 (≈ 78.2 µg/mL) | 156 (≈ 39 µg/mL) | 156 (≈ 39 µg/mL) | Active
6 | COC(=O)[C@@H]1CCCc2c1[nH]c1ccc(Cl)cc21 | – | > 1000 | – | – | – | 156 (≈ 41.1 µg/mL) | – | 78 (≈ 20.6 µg/mL) | 156 (≈ 41.1 µg/mL) | 78 (≈ 20.6 µg/mL) | –
7 | NC(=O)c1ccc(F)c(F)c1 | inactive | – | – | – | – | – | – | – | – | – | –
8 | O=C(O)c1cc2[nH]c3c(c2cc1Cl)CCCC3 | – | 389 | 216 | – | Active | 2500 (≈ 624 µg/mL) | -0.48 | 5000 (≈ 1250 µg/mL) | 2500 (≈ 624 µg/mL) | 2500 (≈ 624 µg/mL) | –
9 | O=C1Nc2ccc(Cl)cc2C1=O | inactive | – | – | – | – | – | – | – | – | – | –
10 | O=C(O)c1ccc(-c2ccc(F)cc2)cc1 | – | 504 | 280 | – | Active | 2500 (≈ 541 µg/mL) | -3.17 | 5000 (≈ 1080 µg/mL) | 5000 (≈ 1080 µg/mL) | 2500 (≈ 541 µg/mL) | –
